Reference: ChEMBL document CHEMBL4689842, “EUbOPEN Chemogenomics Library wave 1” (2021)

Columns and labels:
Fibroblast = experiment: Incucyte cell viability with human fibroblast; assay type: toxicity, cell-based; settings: 10 µM, compound concentration 10 uM; also: filed as whole numbers so only -1 and 0 and 1 occur
HEK-293T = experiment: Multiplex assay against HEK293T; assay type: toxicity, cell-based; settings: human;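 as to Population Tubulin-Different-Phenotype (%): share of the cells with healthy nuclei that show this phenotype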
In short: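 With compound added, live cells were imaged on a CQ1 microscope at 37°C and 5% CO2; staining with Hoechst33342, BioTracker Green Microtubule Cytoskeleton Dye, MitoTracker Red and Annexin V Alexa Fluor 680 had been done at seeding. The CellPathfinder machine-learning gating scheme split cells into Hoechst high-intensity objects or normal cells, normal cells into healthy, pyknosed or fragmented nuclei, and pyknosed cells into mitotic or apoptotic. The tubulin, mitochondrial-mass and membrane-permeability phenotypes are per cents of healthy-nucleus cells.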

[1] = 12 h, 1 µM, compound concentration 1 uM, replicate 1
[2] = 12 h, 1 µM, compound concentration 1 uM, replicate 2
[3] = 12 h, 10 µM, compound concentration 10 uM, replicate 1
[4] = 12 h, 10 µM, compound concentration 10 uM, replicate 2
[5] = 24 h, 1 µM, compound concentration 1 uM, replicate 1
[6] = 24 h, 1 µM, compound concentration 1 uM, replicate 2
[7] = 24 h, 10 µM, compound concentration 10 uM, replicate 1
[8] = 24 h, 10 µM, compound concentration 10 uM, replicate 2
[9] = 48 h, 1 µM, compound concentration 1 uM, replicate 1
[10] = 48 h, 1 µM, compound concentration 1 uM, replicate 2
[11] = 48 h, 10 µM, compound concentration 10 uM, replicate 1
[12] = 48 h, 10 µM, compound concentration 10 uM, replicate 2

CCC(=O)O[C@]1(C(=O)SCF)[C@H](C)C[C@H]2[C@@H]3C[C@H](F)C4=CC(=O)C=C[C@]4(C)[C@@]3(F)[C@@H](O)C[C@@]21C [FLUTICASONE PROPIONATE]
Growth Rate (Fibroblast; 0 h, replicate number 1, timepoint 0 hours): 0 | Growth Rate (Fibroblast; 6 h, replicate number 1, timepoint 6 hours): 1 | Growth Rate (Fibroblast; 18 h, replicate number 1, timepoint 18 hours): 1 | Growth Rate (Fibroblast; 24 h, replicate number 1, timepoint 24 hours): 1 | Population Apoptotic (%) (HEK-293T; [1]): 51% | Population Fragmented Nuclei (%) (HEK-293T; [1]): 10% | Population Healthy Nuclei (%) (HEK-293T; [1]): 33% | Population Hoechst High Intensity Objects (%) (HEK-293T; [1]): 11% | Population Membrane Permeable-Phenotype (%) (HEK-293T; [1]): 0% | Population Mitochondria Different-Phenotype (%) (HEK-293T; [1]): 87% | Population Mitotic Cells (%) (HEK-293T; [1]): 48% | Population Normal (%) (HEK-293T; [1]): 88% | Population Pyknosed Nuclei (%) (HEK-293T; [1]): 56% | Population Tubulin-Different-Phenotype (%) (HEK-293T; [1]): 52% | Total Cell Count (HEK-293T; [1]): 253 | Population Apoptotic (%) (HEK-293T; [2]): 9% | Population Fragmented Nuclei (%) (HEK-293T; [2]): 4% | Population Healthy Nuclei (%) (HEK-293T; [2]): 46% | Population Hoechst High Intensity Objects (%) (HEK-293T; [2]): 2% | Population Membrane Permeable-Phenotype (%) (HEK-293T; [2]): 7% | Population Mitochondria Different-Phenotype (%) (HEK-293T; [2]): 13% | Population Mitotic Cells (%) (HEK-293T; [2]): 90% | Population Normal (%) (HEK-293T; [2]): 97% | Population Pyknosed Nuclei (%) (HEK-293T; [2]): 48% | Population Tubulin-Different-Phenotype (%) (HEK-293T; [2]): 19% | Total Cell Count (HEK-293T; [2]): 273 | Population Apoptotic (%) (HEK-293T; [3]): 68% | Population Fragmented Nuclei (%) (HEK-293T; [3]): 11% | Population Healthy Nuclei (%) (HEK-293T; [3]): 32% | Population Hoechst High Intensity Objects (%) (HEK-293T; [3]): 15% | Population Membrane Permeable-Phenotype (%) (HEK-293T; [3]): 1% | Population Mitochondria Different-Phenotype (%) (HEK-293T; [3]): 89% | Population Mitotic Cells (%) (HEK-293T; [3]): 31% | Population Normal (%) (HEK-293T; [3]): 84% | Population Pyknosed Nuclei (%) (HEK-293T; [3]): 56% | Population Tubulin-Different-Phenotype (%) (HEK-293T; [3]): 78% | Total Cell Count (HEK-293T; [3]): 203 | Population Apoptotic (%) (HEK-293T; [4]): 25% | Population Fragmented Nuclei (%) (HEK-293T; [4]): 4% | Population Healthy Nuclei (%) (HEK-293T; [4]): 27% | Population Hoechst High Intensity Objects (%) (HEK-293T; [4]): 6% | Population Membrane Permeable-Phenotype (%) (HEK-293T; [4]): 8% | Population Mitochondria Different-Phenotype (%) (HEK-293T; [4]): 54% | Population Mitotic Cells (%) (HEK-293T; [4]): 74% | Population Normal (%) (HEK-293T; [4]): 93% | Population Pyknosed Nuclei (%) (HEK-293T; [4]): 68% | Population Tubulin-Different-Phenotype (%) (HEK-293T; [4]): 60% | Total Cell Count (HEK-293T; [4]): 187 | Population Apoptotic (%) (HEK-293T; [5]): 59% | Population Fragmented Nuclei (%) (HEK-293T; [5]): 10% | Population Healthy Nuclei (%) (HEK-293T; [5]): 41% | Population Hoechst High Intensity Objects (%) (HEK-293T; [5]): 17% | Population Membrane Permeable-Phenotype (%) (HEK-293T; [5]): 6% | Population Mitochondria Different-Phenotype (%) (HEK-293T; [5]): 68% | Population Mitotic Cells (%) (HEK-293T; [5]): 40% | Population Normal (%) (HEK-293T; [5]): 82% | Population Pyknosed Nuclei (%) (HEK-293T; [5]): 48% | Population Tubulin-Different-Phenotype (%) (HEK-293T; [5]): 40% | Total Cell Count (HEK-293T; [5]): 273 | Population Apoptotic (%) (HEK-293T; [6]): 7% | Population Fragmented Nuclei (%) (HEK-293T; [6]): 3% | Population Healthy Nuclei (%) (HEK-293T; [6]): 67% | Population Hoechst High Intensity Objects (%) (HEK-293T; [6]): 1% | Population Mitochondria Different-Phenotype (%) (HEK-293T; [6]): 12% | Population Mitotic Cells (%) (HEK-293T; [6]): 92% | Population Normal (%) (HEK-293T; [6]): 98% | Population Pyknosed Nuclei (%) (HEK-293T; [6]): 29% | Population Tubulin-Different-Phenotype (%) (HEK-293T; [6]): 22% | Total Cell Count (HEK-293T; [6]): 322 | Population Apoptotic (%) (HEK-293T; [7]): 61% | Population Fragmented Nuclei (%) (HEK-293T; [7]): 15% | Population Healthy Nuclei (%) (HEK-293T; [7]): 33% | Population Hoechst High Intensity Objects (%) (HEK-293T; [7]): 15% | Population Membrane Permeable-Phenotype (%) (HEK-293T; [7]): 0% | Population Mitochondria Different-Phenotype (%) (HEK-293T; [7]): 80% | Population Mitotic Cells (%) (HEK-293T; [7]): 38% | Population Normal (%) (HEK-293T; [7]): 84% | Population Pyknosed Nuclei (%) (HEK-293T; [7]): 50% | Population Tubulin-Different-Phenotype (%) (HEK-293T; [7]): 67% | Total Cell Count (HEK-293T; [7]): 237 | Population Apoptotic (%) (HEK-293T; [8]): 44% | Population Fragmented Nuclei (%) (HEK-293T; [8]): 11% | Population Healthy Nuclei (%) (HEK-293T; [8]): 44% | Population Hoechst High Intensity Objects (%) (HEK-293T; [8]): 3% | Population Membrane Permeable-Phenotype (%) (HEK-293T; [8]): 8% | Population Mitochondria Different-Phenotype (%) (HEK-293T; [8]): 43% | Population Mitotic Cells (%) (HEK-293T; [8]): 55% | Population Normal (%) (HEK-293T; [8]): 96% | Population Pyknosed Nuclei (%) (HEK-293T; [8]): 44% | Population Tubulin-Different-Phenotype (%) (HEK-293T; [8]): 53% | Total Cell Count (HEK-293T; [8]): 226 | Population Apoptotic (%) (HEK-293T; [9]): 50% | Population Fragmented Nuclei (%) (HEK-293T; [9]): 14% | Population Healthy Nuclei (%) (HEK-293T; [9]): 50% | Population Hoechst High Intensity Objects (%) (HEK-293T; [9]): 14% | Population Membrane Permeable-Phenotype (%) (HEK-293T; [9]): 2% | Population Mitochondria Different-Phenotype (%) (HEK-293T; [9]): 34% | Population Mitotic Cells (%) (HEK-293T; [9]): 50% | Population Normal (%) (HEK-293T; [9]): 85% | Population Pyknosed Nuclei (%) (HEK-293T; [9]): 35% | Population Tubulin-Different-Phenotype (%) (HEK-293T; [9]): 28% | Total Cell Count (HEK-293T; [9]): 348 | Population Apoptotic (%) (HEK-293T; [10]): 9% | Population Fragmented Nuclei (%) (HEK-293T; [10]): 4% | Population Healthy Nuclei (%) (HEK-293T; [10]): 81% | Population Hoechst High Intensity Objects (%) (HEK-293T; [10]): 2% | Population Membrane Permeable-Phenotype (%) (HEK-293T; [10]): 5% | Population Mitochondria Different-Phenotype (%) (HEK-293T; [10]): 3% | Population Mitotic Cells (%) (HEK-293T; [10]): 90% | Population Normal (%) (HEK-293T; [10]): 97% | Population Pyknosed Nuclei (%) (HEK-293T; [10]): 13% | Population Tubulin-Different-Phenotype (%) (HEK-293T; [10]): 23% | Total Cell Count (HEK-293T; [10]): 621 | Population Apoptotic (%) (HEK-293T; [11]): 67% | Population Fragmented Nuclei (%) (HEK-293T; [11]): 15% | Population Healthy Nuclei (%) (HEK-293T; [11]): 51% | Population Hoechst High Intensity Objects (%) (HEK-293T; [11]): 12% | Population Membrane Permeable-Phenotype (%) (HEK-293T; [11]): 10% | Population Mitochondria Different-Phenotype (%) (HEK-293T; [11]): 60% | Population Mitotic Cells (%) (HEK-293T; [11]): 32% | Population Normal (%) (HEK-293T; [11]): 87% | Population Pyknosed Nuclei (%) (HEK-293T; [11]): 33% | Population Tubulin-Different-Phenotype (%) (HEK-293T; [11]): 55% | Total Cell Count (HEK-293T; [11]): 278 | Population Apoptotic (%) (HEK-293T; [12]): 28% | Population Fragmented Nuclei (%) (HEK-293T; [12]): 7% | Population Healthy Nuclei (%) (HEK-293T; [12]): 74% | Population Hoechst High Intensity Objects (%) (HEK-293T; [12]): 5% | Population Membrane Permeable-Phenotype (%) (HEK-293T; [12]): 9% | Population Mitochondria Different-Phenotype (%) (HEK-293T; [12]): 22% | Population Mitotic Cells (%) (HEK-293T; [12]): 71% | Population Normal (%) (HEK-293T; [12]): 94% | Population Pyknosed Nuclei (%) (HEK-293T; [12]): 18% | Population Tubulin-Different-Phenotype (%) (HEK-293T; [12]): 52% | Total Cell Count (HEK-293T; [12]): 330
